Measured values from ChEMBL document CHEMBL3102812 (J Med Chem, 2013).
Converted amounts (≈) assume the structure as drawn. The source made the active and inactive calls. The rule behind the calls is not given here.

Legend:
Mus musculus [1] = experiment: Toxicity in Swiss mouse at 20 mg/kg, po; conditions: in vivo
[2] = Kinetic aqueous solubility of the compound in phosphate buffer at pH 6.5 by nephelometric analysis
[3] = Kinetic aqueous solubility of the compound in phosphate buffer at pH 2 by nephelometric analysis; conditions: for solubility kinetic: phosphate buffer
[4] = Partition coefficient, log D of the compound at pH 7.4 by chromatographic method; conditions: octanol/water
Cytochrome P450 3A4 = Cytochrome P450 3A4 (Homo sapiens, UniProt P08684); experiment: Inhibition of CYP3A4 in human liver microsomes assessed as 6beta-hydroxylation of testosterone
Chain of Cytochrome P450 3A4 (P08684 whole entry): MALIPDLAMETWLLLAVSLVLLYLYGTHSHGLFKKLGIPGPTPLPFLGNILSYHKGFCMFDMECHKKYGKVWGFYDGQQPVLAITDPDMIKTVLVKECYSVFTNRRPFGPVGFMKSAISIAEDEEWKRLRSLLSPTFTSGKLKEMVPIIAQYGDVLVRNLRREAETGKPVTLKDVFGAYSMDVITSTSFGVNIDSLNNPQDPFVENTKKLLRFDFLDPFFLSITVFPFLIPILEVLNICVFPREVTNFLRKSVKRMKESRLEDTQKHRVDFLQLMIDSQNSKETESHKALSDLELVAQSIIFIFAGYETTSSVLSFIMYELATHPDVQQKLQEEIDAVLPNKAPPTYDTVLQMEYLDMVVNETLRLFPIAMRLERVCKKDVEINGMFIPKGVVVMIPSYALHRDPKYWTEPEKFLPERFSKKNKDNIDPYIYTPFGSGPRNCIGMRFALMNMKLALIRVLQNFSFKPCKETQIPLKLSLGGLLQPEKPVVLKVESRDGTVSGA

Trypanosoma cruzi [5] = experiment: Antitrypanosomal activity against Trypanosoma cruzi Tulahuen 6 amastigotes infected in rat L6 cells after 96 hrs by colorimetric method; assay type: functional, organism-based; conditions: Tulahuen 6, L6, 96 h
Trypanosoma cruzi [6] = experiment: Antitrypanosomal activity against Trypanosoma cruzi Tulahuen 6 infected in Swiss mouse assessed as reduction in blood parasitemia at 20 mg/kg, po qd administered on day 8 post-infection for 10 days by microscopic analysis; assay type: functional, organism-based; set-up: dose 20 mg/kg
Outline: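 Infected Swiss mice dosed orally at 20 mg/kg once daily for up to 10 days starting day 8 pi; blood parasitemia followed by microscopy throughout dosing, scored as cleared or not during the dosing period.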

Trypanosoma cruzi [7] = experiment: Antitrypanosomal activity against Trypanosoma cruzi Tulahuen 6 infected in Swiss mouse at 20 mg/kg, po qd administered on day 8 post-infection for 20 days followed by 10 days non-treatment period followed by three cycles of immunosuppression measured on day 58 post-infection by PCR analysis; assay type: functional, organism-based; set-up: dose 20 mg/kg
Trypanosoma cruzi [8] = experiment: Antitrypanosomal activity against Trypanosoma cruzi Tulahuen 6 infected in Swiss mouse assessed as mouse survival at 10 mg/kg, po qd administered on day 8 post-infection for 20 days measured on day 28 post-infection by microscopic analysis; assay type: functional, organism-based; set-up: dose 10 mg/kg
Outline: (§1)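 Outbred female Swiss mice (~8 weeks) infected with mouse-passaged Tulahuen TcVI trypomastigotes; oral dosing once daily for 20 days from day 8 post-infection, suspension in 0.5% HPMC, 0.4% Tween 80, 0.5% benzyl alcohol, 5% DMSO in water; blood parasitemia by microscopy (LOD 20 000 parasites/mL); mice with recurring parasitemia euthanized; survival counted per starting group; 10-day untreated period days 28–37.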

Trypanosoma cruzi [9] = experiment: Antitrypanosomal activity against Trypanosoma cruzi Tulahuen 6 infected in Swiss mouse assessed as mouse survival at 20 mg/kg, po qd administered on day 8 post-infection measured on same day by microscopic analysis; assay type: functional, organism-based; set-up: dose 20 mg/kg
Trypanosoma cruzi [10] = experiment: Antitrypanosomal activity against Trypanosoma cruzi Tulahuen 6 infected in Swiss mouse assessed as mouse survival at 20 mg/kg, po qd administered on day 8 post-infection for 20 days followed by 10 days non-treatment measured on day 37 post-infection by microscopic analysis; assay type: functional, organism-based; set-up: dose 20 mg/kg; outline: as §1
Mus musculus [11] = experiment: Toxicity in Swiss mouse assessed as weight loss at 50 mg/kg, po bid for 2.5 days; assay type: organism-based; set-up: dose 50 mg/kg, route oral; conditions: in vivo, 60 h
Outline: (§2)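 Acute toxicity by stepwise cumulative oral dosing in two mice per compound: 25 and/or 50 mg/kg twice daily for 2.5 days to […]; animals observed for 1 week after the last dose for adverse effects and weight loss.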

Mus musculus [12] = experiment: Toxicity in Swiss mouse assessed as weight loss at 25 mg/kg, po bid for 2.5 days; assay type: organism-based; set-up: dose 25 mg/kg, route oral; conditions: in vivo, 60 h; outline: as §2
Mus musculus [13] = experiment: Oral bioavailability in Swiss mouse at 20 mg/kg by LC/MS analysis; assay type: ADME, organism-based; conditions: in vivo
[14] = Half life in Swiss mouse at 20 mg/kg, po by LC/MS analysis; assay type: ADME, organism-based; set-up: dose 20 mg/kg, route oral; conditions: in vivo
[15] = Volume of distribution at steady state in Swiss mouse at 2 mg/kg, iv and 20 mg/kg, po by LC/MS analysis; assay type: ADME, organism-based; conditions: in vivo, read-out: Vdss
[16] = Half life in Swiss mouse at 2 mg/kg, iv by LC/MS analysis; assay type: ADME, organism-based; set-up: dose 2 mg/kg, route intravenous; conditions: in vivo
[17] = Plasma clearance in Swiss mouse at 2 mg/kg, iv and 20 mg/kg, po by LC/MS analysis; assay type: ADME, organism-based
Trypanosoma cruzi [18] = experiment: Antitrypanosomal activity against Trypanosoma cruzi Tulahuen 6 infected in Swiss mouse assessed as mouse survival at 20 mg/kg, po qd administered on day 8 post-infection for 20 days measured on day 28 post-infection by microscopic analysis; assay type: functional, organism-based; set-up: dose 20 mg/kg

SMILES | Activity (Mus musculus [1]) | solubility kinetic [2] [µg/mL] | solubility kinetic [3] [µg/mL] | chromatographic logD [4] | IC50 (Cytochrome P450 3A4) [nM] | IC50 (Trypanosoma cruzi [5]) [nM] | Activity (Trypanosoma cruzi [6]) | other results
N#Cc1ccc(C(C(=O)N2CCN(c3ccc(C(F)(F)F)cn3)CC2)c2cccnc2)cc1 (stereo unspecified) | Non-toxic | 6.3 (≈ 14 µM) | 50 (≈ 111 µM) | 3.5 | > 20000 | 12 | – | –
N#Cc1ccc(C(c2cccnc2)N2CCC(NC(=O)c3ccccc3)CC2)cc1 (stereo unspecified) | Non-toxic | – | – | – | – | 24 | inactive | –
CC(C)(C)CC(=O)N1CCC(N(c2ccc(Cl)cc2)c2cccnc2)CC1 | – | 6.3 (≈ 16.3 µM) | > 100 | 4.2 | – | – | – | –
Cc1cc(C(=O)NC2CCN(C(c3ccc(C#N)cc3)c3cccnc3)CC2)n(C)n1 (stereo unspecified) | Non-toxic | – | – | – | – | 47 | inactive | –
N#Cc1ccc(N(c2cccnc2)C2CCN(c3ccc(C(F)(F)F)cc3)CC2)cc1 | Non-toxic | < 1.6 | 25 (≈ 59.2 µM) | 4.7 | – | 3 | – | –
CC[C@@H]([C@H](C)O)n1ncn(-c2ccc(N3CCN(c4ccc(OC[C@@H]5CO[C@@](Cn6cncn6)(c6ccc(F)cc6F)C5)cc4)CC3)cc2)c1=O [POSACONAZOLE] | Non-toxic | – | – | – | – | 1 | Active | Activity (Trypanosoma cruzi [7]): Active; Activity (Trypanosoma cruzi [8]): Active; Activity (Trypanosoma cruzi [9]): Active; Activity (Trypanosoma cruzi [10]): Active
Cc1ncsc1C(=O)N1CCC(NC(c2ccc(C(F)(F)F)cc2)c2cccnc2)CC1 (stereo unspecified) | Non-toxic | – | – | – | – | 58 | inactive | –
N#Cc1ccc(C(O)(c2ccc(C(F)(F)F)cc2)c2cccnc2)c(F)c1 (stereo unspecified) | Non-toxic | – | – | – | – | – | Active | –
Cc1ccccc1CN1CCC(N(c2ccc(C(F)(F)F)cc2)c2cccnc2)CC1 | – | 3.1 (≈ 7.29 µM) | > 100 | > 5.3 | – | – | – | –
N#Cc1ccc(C(C(=O)N2CCN(c3ccc(C(F)(F)F)cc3)CC2)c2cccnc2)cc1 (stereo unspecified) | Non-toxic | 3.1 (≈ 6.88 µM) | > 100 | 3.8 | > 20000 | 12 | – | –
CS(=O)(=O)c1ccc(N2CCN(C(=O)C(c3ccc(C#N)cc3)c3cccnc3)CC2)cc1 (stereo unspecified) | Non-toxic | 3.1 (≈ 6.73 µM) | 25 (≈ 54.3 µM) | 2.4 | > 20000 | 24 | – | –
FC(F)(F)c1ccc(N(c2cccnc2)C2CCN(c3ccc(C(F)(F)F)cn3)CC2)cc1 | Non-toxic | < 1.6 | > 100 | > 5.3 | – | 17 | Active | Activity (Mus musculus [11]): Non-toxic; Activity (Mus musculus [12]): Non-toxic; Activity (Trypanosoma cruzi [7]): Active; Activity (Trypanosoma cruzi [9]): Active; F (Mus musculus [13]): 95%; half-life [14]: 12.5 h; Vd [15]: 4.4 L/kg; half-life [16]: 8.6 h; clearance [17]: 8.1 mL/min/kg
O=C(C(c1ccc(Cl)cc1)c1cccnc1)N1CCN(c2ccc(C(F)(F)F)cc2)CC1 (racemic) | Non-toxic | 1.6 (≈ 3.48 µM) | > 100 | 4.5 | 16000 | – | Active | Activity (Mus musculus [11]): Non-toxic; Activity (Mus musculus [12]): Non-toxic; Activity (Trypanosoma cruzi [7]): inactive; Activity (Trypanosoma cruzi [18]): Active; Activity (Trypanosoma cruzi [9]): Active; Activity (Trypanosoma cruzi [10]): Active
O=C(C(c1ccc(Cl)cc1)c1cccnc1)N1CCN(c2ccc(C(F)(F)F)nc2)CC1 (stereo unspecified) | Non-toxic | 6.3 (≈ 13.7 µM) | 50 (≈ 108 µM) | 3.7 | > 20000 | 8 | – | –
FC(F)(F)c1ccc(N(c2cncnc2)C2CCN(c3ccc(C(F)(F)F)cn3)CC2)cc1 | Non-toxic | < 1.6 | 12.5 (≈ 26.7 µM) | 4.9 | 6300 | 5 | – | –
N#Cc1ccc(C(O)(c2ccc(C(F)(F)F)cc2)c2cccnc2)cc1 (stereo unspecified) | Non-toxic | – | – | – | – | – | Active | –
O=C(C(c1ccc(Cl)cc1)c1cccnc1)N1CCN(c2ccc(C(F)(F)F)cn2)CC1 (stereo unspecified) | Non-toxic | 3.1 (≈ 6.73 µM) | – | 4.2 | 7000 | 12 | – | Kinetic solubility ([3]; buffer): 25 µg/mL
Fc1cc(Cl)ccc1C(NC1CCN(c2ccc(C(F)(F)F)cc2)CC1)c1cccnc1 (stereo unspecified) | Non-toxic | – | – | – | – | 11 | Active | –
N#Cc1ccc(C(c2cccnc2)N2CCC(NC(=O)c3c(F)cccc3F)CC2)cc1 (stereo unspecified) | Non-toxic | – | – | – | – | 19 | inactive | –
FC(F)(F)c1ccc(N(c2cccnc2)C2CCN(c3ccc(Cl)cc3)CC2)cc1 | – | < 1.6 | > 100 | > 5.3 | – | – | – | –
O=C([C@H](c1ccc(Cl)cc1)c1cccnc1)N1CCN(c2ccc(C(F)(F)F)cc2)CC1 | – | 1.6 (≈ 3.48 µM) | > 100 | 4.5 | 17000 | – | – | –
N#Cc1ccc(C(C(=O)N2CCN(c3ccc(C(F)(F)F)nc3)CC2)c2cccnc2)cc1 (stereo unspecified) | – | 25 (≈ 55.4 µM) | > 100 | 3 | > 20000 | – | – | –
N#Cc1ccccc1N1CCC(N(c2ccc(C(F)(F)F)cc2)c2cccnc2)CC1 | – | < 1.6 | > 100 | 4.9 | 5200 | – | – | –
CS(=O)(=O)c1ccc(N2CCN(C(=O)C(c3ccc(Cl)cc3)c3cccnc3)CC2)cc1 (stereo unspecified) | Non-toxic | 6.3 (≈ 13.4 µM) | > 100 | 3 | 4000 | 2 | – | –
CS(=O)(=O)c1ccc(N2CCC(N(c3ccc(C#N)cc3)c3cccnc3)CC2)cc1 | Non-toxic | < 1.6 | 25 (≈ 57.8 µM) | 3 | 12000 | 2 | – | –
N#Cc1cccc(N2CCC(NC(c3cccnc3)c3ccc(Cl)cc3F)CC2)c1 (stereo unspecified) | Non-toxic | – | – | – | – | 13 | inactive | –
FC(F)(F)c1ccc(N2CCC(N(c3ccc(C(F)(F)F)cc3)c3cccnc3)CC2)cc1 | – | – | – | – | – | 17 | – | –
